{"source": "PubChem BioAssay AID624315", "about": "(Broad Institute, 2012)", "note": "Where “and” joins values, the source holds several entries; their conditions need not be identical. Equal values may be shown once. Calls of active or inactive are those of the source.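 The calls were made as follows: active = compounds lowering cell ATP signal whose fitted IC50 is at or below twice the top valid tested dose; inconclusive = flat fit with 30 to 70% inhibition, or poor fit; inactive = the rest.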", "data": [{"test_system": "SK-MEL-5 melanoma viability, CellTiter-Glo ATP, 24 h", "test": "SK-MEL-5 parental cell viability reduction, dose response, orthogonal assay for MITF inhibitor project, CellTiter-Glo luminescence, dry powder samples, set 3 (AID 624315)", "conditions": "not given", "procedure,_shortened": "(§1)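 System: SK-MEL-5 human melanoma cells, parental non-reporter line; medium: phenol red-free medium; dosing: multiple compound concentrations delivered by pin transfer; incubation: 24 h treatment at 37 °C, 5 min RT before reading; detection: CellTiter-Glo luminescence measuring cellular ATP content; read-out basis: viability from ATP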", "values": [{"smiles": "O=C(NC1=C(c2ccc(Oc3ccccc3)cc2)C(=O)c2ccccc2C1=O)c1ccccc1", "IC50": "> 70 µM (inactive)"}, {"smiles": "CC(=O)N(C)C1=C(N2CCCCC2)C(=O)c2ccccc2C1=O", "IC50": "4.42 µM"}, {"smiles": "CN1CCN(C2=C(NS(=O)(=O)c3ccccc3)C(=O)c3ccccc3C2=O)CC1", "IC50": "18.2 µM"}, {"smiles": "C=CCNC1=C(N2CCCCC2)C(=O)c2ccccc2C1=O", "IC50": "5.3 µM"}, {"smiles": "CCN1CCN(C2=C(NC(=O)c3ccccc3)C(=O)c3ccccc3C2=O)CC1", "IC50": "8.63 µM"}, {"smiles": "CC(=O)NC1=C(c2ccc(Cl)cc2)C(=O)c2ccccc2C1=O", "IC50": "13.4 µM"}, {"smiles": "C=CCNC1=C(N2CCN(C)CC2)C(=O)c2ccccc2C1=O", "IC50": "25.3 µM"}, {"smiles": "CC(=O)NC1=C(c2ccccc2)C(=O)c2ccccc2C1=O", "IC50": "18.3 µM"}, {"smiles": "COc1ccc(C2=C(NC(=O)c3ccc(OC)cc3-c3cccc(OC)c3)C(=O)c3ccccc3C2=O)cc1", "IC50": "> 70 µM (inactive)"}, {"smiles": "COc1ccc(C2=C(NC(=O)c3ccccc3OC)C(=O)c3ccccc3C2=O)cc1", "IC50": "> 70 µM (inactive)"}, {"smiles": "C[C@@H](NC1=C(Nc2ccccc2)C(=O)c2ccccc2C1=O)c1ccccc1", "IC50": "> 70 µM (inactive)"}, {"smiles": "O=C1C(NS(=O)(=O)c2ccc(Br)cc2)=C(N2CCOCC2)C(=O)c2ccccc21", "IC50": "35.4 µM"}, {"smiles": "O=C(NC1=C(N2CCN(c3ccccc3)CC2)C(=O)c2ccccc2C1=O)c1ccccc1", "IC50": "> 70 µM (inactive)"}, {"smiles": "O=C(NC1=C(c2ccc(OC(F)(F)F)cc2)C(=O)c2ccccc2C1=O)c1ccc(Br)cc1", "IC50": "> 70 µM (inactive)"}, {"smiles": "Cc1ccc(C(=O)NC2=C(c3ccccc3)C(=O)c3ccccc3C2=O)o1", "IC50": "23.6 µM"}, {"smiles": "C=CCNC1=C(N(C)C(C)=O)C(=O)c2ccccc2C1=O", "IC50": "0.79 µM"}, {"smiles": "O=C1C(NS(=O)(=O)c2cccs2)=C(N2CCCCC2)C(=O)c2ccccc21", "IC50": "> 70 µM (inactive)"}, {"smiles": "CN1CCN(C2=C(NS(=O)(=O)c3ccc(Br)cc3)C(=O)c3ccccc3C2=O)CC1", "IC50": "> 70 µM (inactive)"}, {"smiles": "C=CCNC1=C(Cl)C(=O)c2ccccc2C1=O", "IC50": "9.72 µM and 12.1 µM"}, {"smiles": "CCN(CC)CCCNC1=C(N(C)C(C)=O)C(=O)c2ccccc2C1=O", "IC50": "5.52 µM"}, {"smiles": "COc1ccc(S(=O)(=O)N(C(C)=O)c2ccc(OC(C)=O)c3ccccc23)cc1[N+](=O)[O-]", "IC50": "31.6 µM"}, {"smiles": "COc1cccc(-c2cc(C(=O)NC3=C(Cl)C(=O)c4ccccc4C3=O)ccc2OC)c1", "IC50": "34 µM"}, {"smiles": "O=C1C(Nc2ccccc2)=C(N2CCOCC2)C(=O)c2ccccc21", "IC50": "27 µM"}, {"smiles": "O=C1C=C(Nc2ccccc2)C(=O)c2ccccc21", "IC50": "5.05 µM"}, {"smiles": "CN1CCN(C2=C(NC(=O)c3ccc(Br)cc3)C(=O)c3ccccc3C2=O)CC1", "IC50": "6.69 µM"}, {"smiles": "O=C1C(Nc2ccccc2)=C(N2CCN(c3ccccc3)CC2)C(=O)c2ccccc21", "IC50": "> 70 µM (inactive)"}, {"smiles": "C=C1C(=O)OC2C1CC/C(C)=C\\CCC1(C)OC21", "note": "(stereo not drawn)", "IC50": "> 47 µM (inactive)"}, {"smiles": "O=C(NC1=C(N2CCOCC2)C(=O)c2ccccc2C1=O)c1ccc(Br)cc1", "IC50": "32 µM"}, {"smiles": "C=CCNC1=C(N2CCOCC2)C(=O)c2ccccc2C1=O", "IC50": "11 µM"}, {"smiles": "COc1ccc(C2=C(NC(=O)c3ccccc3Cl)C(=O)c3ccccc3C2=O)cc1", "IC50": "17.6 µM"}, {"smiles": "O=C(NC1=C(Cl)C(=O)c2ccccc2C1=O)c1ccccc1", "IC50": "9.1 µM"}, {"smiles": "CCN(CC)CCCNC1=C(Nc2ccccc2)C(=O)c2ccccc2C1=O", "IC50": "34 µM"}, {"smiles": "O=C(NC1=C(N2CCOCC2)C(=O)c2ccccc2C1=O)c1ccccc1", "IC50": "20.1 µM"}, {"smiles": "O=C(NC1=C(c2ccccc2)C(=O)c2ccccc2C1=O)c1ccc(Br)cc1", "IC50": "> 70 µM (inactive)"}, {"smiles": "COc1cccc(C2=C(NC(=O)c3ccccc3)C(=O)c3ccccc3C2=O)c1", "IC50": "22.5 µM"}, {"smiles": "C=CCNC1=C(NCCN(CC)CC)C(=O)c2ccccc2C1=O", "IC50": "14 µM"}, {"smiles": "COC1=C(NS(=O)(=O)c2ccccc2)C(=O)c2ccccc2C1=O", "IC50": "21.7 µM"}, {"smiles": "O=C1C(Nc2ccccc2)=C(NS(=O)(=O)c2ccccc2[N+](=O)[O-])C(=O)c2ccccc21", "IC50": "> 70 µM (inactive)"}, {"smiles": "O=C1C(NS(=O)(=O)c2ccc(Br)cc2)=C(c2ccc(OC(F)(F)F)cc2)C(=O)c2ccccc21", "IC50": "> 70 µM (inactive)"}, {"smiles": "C=CCNC1=C(NS(=O)(=O)c2ccc(Br)cc2)C(=O)c2ccccc2C1=O", "IC50": "29.9 µM"}, {"smiles": "C=CCNC1=C(NCCCN(CC)CC)C(=O)c2ccccc2C1=O", "IC50": "15.6 µM"}, {"smiles": "COc1ccc(C(=O)NC2=C(c3ccc(OC(F)(F)F)cc3)C(=O)c3ccccc3C2=O)cc1", "IC50": "> 70 µM (inactive)"}, {"smiles": "CN1CCN(C2=C(Nc3ccccc3)C(=O)c3ccccc3C2=O)CC1", "IC50": "23.4 µM"}, {"smiles": "NC1=CC(=O)c2ccccc2C1=O", "IC50": "12.4 µM"}, {"smiles": "COc1ccc(C2=C(NC(C)=O)C(=O)c3ccccc3C2=O)cc1", "IC50": "13.9 µM"}, {"smiles": "CN1CCN(C2=C(NS(=O)(=O)c3ccc(Br)s3)C(=O)c3ccccc3C2=O)CC1", "IC50": "30 µM"}, {"smiles": "O=C1C(NS(=O)(=O)c2ccc(Br)s2)=C(N2CCSCC2)C(=O)c2ccccc21", "IC50": "> 70 µM (inactive)"}, {"smiles": "CC1CCN(CC(CS(=O)(=O)c2ccc([N+](=O)[O-])cc2)N2CCC(C)CC2)CC1", "note": "(stereo not drawn)", "IC50": "> 70 µM (inactive)"}, {"smiles": "COc1ccc(C(=O)NC2=C(c3ccc(OC)cc3)C(=O)c3ccccc3C2=O)cc1", "IC50": "15.6 µM"}, {"smiles": "CCN1CCN(C2=C(NC(=O)c3ccc(Br)cc3)C(=O)c3ccccc3C2=O)CC1", "IC50": "8.82 µM"}, {"smiles": "CCN1CCN(C2=C(N(C)C(C)=O)C(=O)c3ccccc3C2=O)CC1", "IC50": "6.41 µM"}, {"smiles": "C=CCNC1=C(N2CCN(CC)CC2)C(=O)c2ccccc2C1=O", "IC50": "17.9 µM"}, {"smiles": "O=C(NC1=C(c2ccccc2)C(=O)c2ccccc2C1=O)c1ccco1", "IC50": "25.7 µM"}, {"smiles": "CC(=O)N(C)C1=C(N2CCN(C)CC2)C(=O)c2ccccc2C1=O", "IC50": "4.63 µM"}, {"smiles": "CCN1CCN(C2=C(Nc3ccccc3)C(=O)c3ccccc3C2=O)CC1", "IC50": "28.1 µM"}, {"smiles": "CCN1c2ccccc2NC2N=C(OC)C(c3ccccc3)C21", "note": "(stereo not drawn)", "IC50": "23.9 µM"}, {"smiles": "COc1ccc(C2=C(NC(=O)c3cccc(Cl)c3)C(=O)c3ccccc3C2=O)cc1", "IC50": "27.7 µM"}, {"smiles": "CN1CCN(C2=C(NS(=O)(=O)c3cccs3)C(=O)c3ccccc3C2=O)CC1", "IC50": "> 70 µM (inactive)"}, {"smiles": "O=C(NC1=C(c2ccccc2)C(=O)c2ccccc2C1=O)c1ccccc1", "IC50": "26.1 µM"}, {"smiles": "CC(=O)N(C)C1=C(N2CCOCC2)C(=O)c2ccccc2C1=O", "IC50": "10.1 µM"}, {"smiles": "CC(=O)NC1=C(c2ccc3c(c2)oc2ccccc23)C(=O)c2ccccc2C1=O", "IC50": "25.3 µM"}, {"smiles": "CC(=O)NC1=C(c2cccc(Cl)c2)C(=O)c2ccccc2C1=O", "IC50": "14 µM"}, {"smiles": "NC1=C(NC(=O)c2ccccc2)C(=O)c2ccccc2C1=O", "IC50": "19.8 µM"}, {"smiles": "O=C1C(NS(=O)(=O)c2ccc(Br)cc2)=C(c2ccccc2)C(=O)c2ccccc21", "IC50": "> 70 µM (inactive)"}, {"smiles": "COc1ccc(C2=C(NC(=O)c3cccc(OC)c3)C(=O)c3ccccc3C2=O)cc1", "IC50": "29 µM"}, {"smiles": "COc1ccc(C2=C(NC(=O)c3ccc4ccccc4c3)C(=O)c3ccccc3C2=O)cc1", "IC50": "> 70 µM (inactive)"}, {"smiles": "O=C1C(Nc2ccccc2)=C(N2CCCCC2)C(=O)c2ccccc21", "IC50": "18.1 µM"}, {"smiles": "O=C(NC1=C(N2CCSCC2)C(=O)c2ccccc2C1=O)c1ccccc1", "IC50": "29.9 µM"}, {"smiles": "COc1ccc(C2=C(NC(=O)c3ccc(Cl)cc3)C(=O)c3ccccc3C2=O)cc1", "IC50": "34.6 µM"}, {"smiles": "CN1CCN(C2=C(NC(=O)c3ccccc3)C(=O)c3ccccc3C2=O)CC1", "IC50": "9.27 µM"}, {"smiles": "C=CCNC1=C(N2CCSCC2)C(=O)c2ccccc2C1=O", "IC50": "10.9 µM"}, {"smiles": "Cc1nc2ccccc2n1/N=C/c1ccc([N+](=O)[O-])s1", "IC50": "20.1 µM"}]}, {"test_system": "not listed separately", "test": "SK-MEL-5 parental cell viability reduction, dose response, orthogonal assay for MITF inhibitor project, CellTiter-Glo luminescence, dry powder samples, set 3 (AID 624315)", "conditions": "SK-MEL-5 melanoma viability, CellTiter-Glo ATP, 24 h; at 35 µM (top of the series)", "procedure,_shortened": "as §1", "values": [{"smiles": "C=CCNC1=C(NCC=C)C(=O)c2ccccc2C1=O", "activity change, negative = inhibition": "-5.12% (inactive)"}]}]}
